Source: ChEMBL document CHEMBL5712072, “Epigenetic targeting of Hedgehog pathway transcriptional output through BET bromodomain inhibition” (Nat Med, 2014)
Calls of active or inactive are those of the source. The calls are words filed in the database; no cut-off is given here.

Assays:
MEF [1] = assay: Downregulation of Gli transcription in Sufu-/- MEF cells by immunoblot analysis; format: functional, cell-based; details: Mus musculus
Procedure, shortened: (§1)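 Sufu−/− MEFs exposed to DMSO or 1 uM of JQ1, GDC-0449, LDE225 or SANT-1; RIPA lysis 30min on ice, cleared 13000rpm 15min 4°C; SDS-PAGE immunoblot with anti-GLI1, β-tubulin as loading control.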

MEF [2] = assay: Downregulation of Gli1 protein expression in Sufu-/- MEF cells by immunoblot analysis; format: functional, cell-based; details: Mus musculus; procedure, shortened: as §1
[3] = target: Bromodomain-containing protein 4 (Mus musculus) (UniProt Q9ESU6); assay: Inhibition of BRD4 in mouse Hh-Light2 cells assessed as Gli1 mRNA level by qRT-PCR analysis
[4] = target: Bromodomain-containing protein 4 (Mus musculus) (UniProt Q9ESU6); assay: Inhibition of BRD4 in mouse Hh-Light2 cells assessed as inhibition in Gli1 protein level by immunoblot analysis
[5] = target: Zinc finger protein GLI2 (Homo sapiens) (UniProt P10070); assay: Inhibition of human GLI2 expressed in Hh-Light2 cells assessed as reduction in Gli1 mRNA expression level by qRT-PCR analysis; format: cell-based
Procedure, shortened: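 Hh-Light2 cells transiently transfected (Turbofect) with full-length murine HA-Gli2-FL or N-terminally truncated human Myc-GLI2-DN; drugs (1 uM JQ1, GDC-0449, LDE225 or SANT-1) added 24hr post-transfection; Gli1 mRNA by SYBR Green qRT-PCR; mean of triplicates ± SD.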

Medulloblastoma cell [6] = assay: Induction of apoptosis in human wildtype SMO expressing medulloblastoma cells assessed as viable cells by annexin-V/PI staining based flow cytometric analysis (reference value: 74.9%); format: functional
Medulloblastoma cell [7] = assay: Induction of apoptosis in mouse wildtype SMO expressing medulloblastoma cells assessed as necrotic cells by annexin-V/PI staining based flow cytometric analysis (reference value: 22%)
Medulloblastoma cell [8] = assay: Antitumor activity in […] medulloblastoma expressing wildtype SMO […] in NSG mouse assessed as reduction in tumor growth at 100 mg/kg/day, po; format: functional, organism-based
Procedure, shortened: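 Flank allografts: 2x10e6 SmoWT-MB cells per flank (both flanks) in 4-6 week NSG mice; randomized after engraftment to vehicle, GDC-0449 100 mg/kg PO qd or JQ1 50 mg/kg IP qd, dosed until euthanasia required; caliper tumor measurement; group means ± S.E.M.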

Medulloblastoma cell [9] = assay: Induction of apoptosis in human wildtype SMO expressing medulloblastoma cells assessed as early apoptotic cells by annexin-V/PI staining based flow cytometric analysis (reference value: 0.59%); format: functional
Medulloblastoma cell [10] = assay: Antitumor activity in […] medulloblastoma cells expressing SmoD477G mutant […] in NSG mouse assessed as reduction in tumor growth at 100 mg/kg/day, po; format: functional, organism-based
Medulloblastoma cell [11] = assay: Antiproliferative activity against in […] medulloblastoma cells expressing SmoWT-MB cells from mouse assessed as cell proliferation by EdU analysis; format: functional, cell-based
Procedure, shortened: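 SmoWT-MB cells given 0.1uM GDC-0449 or LDE225 (or JQ1 1 uM); 10uM EdU added for final 6-8hrs; EdU+ cells detected by Click-iT flow cytometry or imaging, DAPI counterstain; proliferation index = EdU+/DAPI+ cells; group means ± SD.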

Medulloblastoma cell [12] = assay: Induction of apoptosis in mouse wildtype SMO expressing medulloblastoma cells assessed as late apoptotic cells by annexin-V/PI staining based flow cytometric analysis (reference value: 2.5%)

Zinc finger protein GLI2 (Homo sapiens), sequence (P10070 whole entry, the tested form may be a part): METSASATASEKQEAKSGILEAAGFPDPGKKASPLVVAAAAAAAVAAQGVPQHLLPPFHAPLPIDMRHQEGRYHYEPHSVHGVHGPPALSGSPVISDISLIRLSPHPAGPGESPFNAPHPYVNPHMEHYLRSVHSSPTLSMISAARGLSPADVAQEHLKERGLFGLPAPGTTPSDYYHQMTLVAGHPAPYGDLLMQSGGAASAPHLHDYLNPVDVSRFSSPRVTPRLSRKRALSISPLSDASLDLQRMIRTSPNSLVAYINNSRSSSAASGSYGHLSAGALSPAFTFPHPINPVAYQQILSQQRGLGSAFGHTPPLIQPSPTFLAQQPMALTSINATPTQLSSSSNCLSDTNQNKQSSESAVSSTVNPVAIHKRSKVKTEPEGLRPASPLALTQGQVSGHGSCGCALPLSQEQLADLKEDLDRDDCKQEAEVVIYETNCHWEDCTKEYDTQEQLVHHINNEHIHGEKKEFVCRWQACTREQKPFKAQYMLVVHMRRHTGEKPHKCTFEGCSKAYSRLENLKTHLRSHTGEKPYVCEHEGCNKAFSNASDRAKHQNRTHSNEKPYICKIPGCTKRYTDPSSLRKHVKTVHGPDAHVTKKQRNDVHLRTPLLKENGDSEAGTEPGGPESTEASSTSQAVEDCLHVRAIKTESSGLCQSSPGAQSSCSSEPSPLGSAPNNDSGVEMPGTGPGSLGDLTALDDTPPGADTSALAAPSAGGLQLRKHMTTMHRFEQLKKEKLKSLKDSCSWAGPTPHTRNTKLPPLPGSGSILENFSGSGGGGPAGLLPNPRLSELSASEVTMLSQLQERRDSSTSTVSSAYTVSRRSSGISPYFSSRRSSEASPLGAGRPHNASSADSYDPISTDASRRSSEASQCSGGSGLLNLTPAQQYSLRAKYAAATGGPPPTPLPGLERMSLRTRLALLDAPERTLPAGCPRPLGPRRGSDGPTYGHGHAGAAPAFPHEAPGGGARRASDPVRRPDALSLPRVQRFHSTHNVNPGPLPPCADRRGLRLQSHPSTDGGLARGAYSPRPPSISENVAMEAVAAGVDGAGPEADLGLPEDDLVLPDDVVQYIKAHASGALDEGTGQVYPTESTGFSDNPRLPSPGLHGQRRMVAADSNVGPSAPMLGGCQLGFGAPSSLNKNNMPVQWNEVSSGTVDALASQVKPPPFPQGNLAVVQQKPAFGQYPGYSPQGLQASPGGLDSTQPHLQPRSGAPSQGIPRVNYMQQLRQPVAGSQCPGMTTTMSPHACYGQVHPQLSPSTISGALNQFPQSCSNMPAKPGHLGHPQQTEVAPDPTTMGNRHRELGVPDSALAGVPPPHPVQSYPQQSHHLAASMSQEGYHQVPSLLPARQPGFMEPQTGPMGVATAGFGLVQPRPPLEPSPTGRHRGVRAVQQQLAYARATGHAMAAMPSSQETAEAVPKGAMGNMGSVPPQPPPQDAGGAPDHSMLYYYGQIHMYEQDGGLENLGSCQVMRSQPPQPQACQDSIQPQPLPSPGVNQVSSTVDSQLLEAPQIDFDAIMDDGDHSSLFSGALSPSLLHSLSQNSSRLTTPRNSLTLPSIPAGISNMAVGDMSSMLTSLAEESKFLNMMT

With `Cc1nn(-c2ccccc2)c(C)c1/C=N/N1CCN(Cc2ccccc2)CC1` the Activity (MEF [1]) was “inactive”, the Activity (MEF [2]) was “inactive” and the inhibition [3] was “Active”. The inhibition [4] was “Active” and the inhibition [5] was “inactive”.
With `CS(=O)(=O)c1ccc(C(=O)Nc2ccc(Cl)c(-c3ccccn3)c2)c(Cl)c1` [VISMODEGIB] the Activity (MEF [1]) was “inactive”, the Activity (Medulloblastoma cell [6]) was 40.8% and the Activity (Medulloblastoma cell [7]) was 51.2%. For the same compound, the Activity (MEF [2]) was “inactive”, the Activity (Medulloblastoma cell [8]) was “Active” and the inhibition [3] was “Active”. For the same compound, the Activity (Medulloblastoma cell [9]) was 1.01%, the Activity (Medulloblastoma cell [10]) was “inactive” and the inhibition [4] was “Active”. The inhibition [5] was “inactive”, the Activity (Medulloblastoma cell [11]) was “Active” and the Activity (Medulloblastoma cell [12]) was 6.98%.
